ChEMBL document CHEMBL4177542, “A New Combination of a Pleuromutilin Derivative and Doxycycline for Treatment of Multidrug-Resistant Acinetobacter baumannii” (J Med Chem, 2017)
In brackets after ≈: the same amount, converted by molar mass.

Assays:
Acinetobacter baumannii [1] = assay: Bactericidal activity against Acinetobacter baumannii ATCC 19606 after 48 hrs by resazurin dye based microdilution method; format: functional; settings: ATCC 19606 = CIP 70.34 = JCM 6841, 48 h, read-out: MBC99.9
Method in brief: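 A. baumannii ATCC 19606 grown in tryptic soy broth, 37 °C with shaking, to mid-log (OD 0.5). Cultures treated with serial dilutions of inhibitor (DMSO stock 1 mg/100 μL), 48 h at 37 °C. Resazurin then added, 1 h at 37 °C with shaking. MIC is the lowest concentration staying blue; MBC is blue retained over 4 h, with CFU plating if needed (99.9% kill).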

Acinetobacter baumannii [2] = assay: Synergistic bactericidal activity against Acinetobacter baumannii ATCC 19606 at 60:1 compound to doxycycline ratio after 48 hrs by resazurin dye based microdilution broth checkerboard method; format: functional; settings: ATCC 19606 = CIP 70.34 = JCM 6841, 48 h, read-out: MBC99.9
Method in brief: (§1)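 Checkerboard broth microdilution of drug pairs in tryptic soy broth on mid-log cultures (OD 0.5), 48 h at 37 °C. Growth read by resazurin (pink growth, blue no growth). MBC is blue retained over 4 h, CFU plating where needed. ΣFIC = C_A/MIC_A + C_B/MIC_B, taken at the growth/no-growth interface wells; ΣFIC <0.5 counts as synergy.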

Klebsiella pneumoniae [3] = assay: Synergistic bactericidal activity against Klebsiella pneumoniae ATCC 8047 at 60:1 compound to doxycycline ratio after 48 hrs by resazurin dye based microdilution broth checkerboard method; format: functional; settings: ATCC 8047, 48 h, read-out: MBC99.9; method in brief: as §1
Klebsiella pneumoniae [4] = assay: Synergistic antibacterial activity against Klebsiella pneumoniae ATCC 8047 at 2:1 compound to doxycycline ratio after 48 hrs by resazurin dye based microdilution broth checkerboard method; format: functional; settings: ATCC 8047, 48 h
Method in brief: (§2)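 Microdilution broth checkerboard of the compound combined with doxycycline, using the resazurin broth method (48 h, 37 °C, blue = no growth). ΣFIC = C_A/MIC_A + C_B/MIC_B, taken at the growth–no growth interface wells; ΣFIC below 0.5 is scored as synergy. MBC for the fixed-ratio combinations read as the 4 h resazurin endpoint.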

Escherichia coli [5] = assay: Synergistic antibacterial activity against Escherichia coli ATCC 10798 at 60:1 compound to doxycycline ratio after 48 hrs by resazurin dye based microdilution broth checkerboard method; format: functional; settings: ATCC 10798, 48 h; method in brief: as §1
Escherichia coli [6] = assay: Synergistic bactericidal activity against Escherichia coli ATCC 10798 at 60:1 compound to doxycycline ratio after 48 hrs by resazurin dye based microdilution broth checkerboard method; format: functional; settings: ATCC 10798, 48 h, read-out: MBC99.9; method in brief: as §1
Escherichia coli [7] = assay: Synergistic bactericidal activity against Escherichia coli ATCC 10798 at 2:1 compound to doxycycline ratio after 48 hrs by resazurin dye based microdilution broth checkerboard method; format: functional; settings: ATCC 10798, 48 h, read-out: MBC99.9; method in brief: as §1
Pseudomonas aeruginosa = assay: Synergistic antibacterial activity against Pseudomonas aeruginosa ATCC 27853 at 35:1 compound to doxycycline ratio after 48 hrs by resazurin dye based microdilution broth checkerboard method; format: functional; settings: ATCC 27853, 48 h; method in brief: as §2
Acinetobacter baumannii [8] = assay: Potentiation of doxycycline-induced antimicrobial activity against Acinetobacter baumannii ATCC 19606 at 0.78 ug/ml in presence of 0.025 ug/ml doxycycline by microdilution broth checkerboard method; format: functional, ATCC 19606 = CIP 70.34 = JCM 6841
Method in brief: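 A. baumannii ATCC 19606 in a broth microdilution checkerboard with doxycycline, 96 concentration combinations. ΣFIC = C_A/MIC_A + C_B/MIC_B, taken for wells at the growth/no-growth interface; ΣFIC <0.5 counts as synergy.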

Vero = assay: Cytotoxicity against African green monkey Vero cells after 72 hrs by MTT assay; format: cell-based, Chlorocebus sabaeus; settings: Chlorocebus sabaeus, Vero, 72 h; read-out: IC50
Method in brief: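 Vero (ATCC CCL-81) cells in Eagle's MEM with 10% FBS and penicillin-streptomycin, in 96-well plates. Serial dilutions from 0.78 to 200 μg/mL. Tunicamycin, colistin or tobramycin as controls on each plate. Viability by MTT, giving IC50.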

Acinetobacter baumannii [9] = assay: Synergistic antibacterial activity against Acinetobacter baumannii ATCC 19606 infected in C57BL/6 mouse assessed as survival rate at compound to doxycycline ratio of 35:1 at 4 mg/kg, ip administered as single dose measured for 5 days (reference value: <20%); format: functional; settings: ATCC 19606 = CIP 70.34 = JCM 6841, ip, 120 h
Method in brief: (§3)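 C57BL/6 mice (n = 5 per group; 4 untreated controls) infected intraperitoneally with A. baumannii ATCC19606 grown at 37 °C and collected by centrifugation, at a dose giving 75% death. Single intraperitoneal dose (2 to 60 mg/kg) given 1 h after infection. Mice monitored for 5 days, with death as the end point; survival rate recorded.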

Acinetobacter baumannii [10] = assay: Antibacterial activity against Acinetobacter baumannii ATCC 19606 infected in C57BL/6 mouse assessed as survival rate at 4 mg/kg, ip administered as single dose measured for 5 days (reference value: <20%); format: functional; settings: ATCC 19606 = CIP 70.34 = JCM 6841, ip, 120 h; method in brief: as §3

Compound C=C[C@]1(C)C[C@@H](OC(=O)CSC(C)(C)CNC(=O)[C@H](N)C(C)C)[C@]2(C)[C@H](C)CC[C@]3(CC[C@@H](O)[C@H]32)[C@@H](C)[C@@H]1O has an MBC (Acinetobacter baumannii [1]) of 3.13 to 6.25 µg/mL (≈ 5.52 to 11 µM), an MBC (Acinetobacter baumannii [2]) of 2 µg/mL and an MBC (Klebsiella pneumoniae [3]) of 3.25 µg/mL. It also gave an MIC (Klebsiella pneumoniae [4]) of 0.78 µg/mL, an MIC (Escherichia coli [5]) of 0.25 µg/mL and an MBC (Escherichia coli [6]) of 1.56 µg/mL. For the same compound, the MBC (Escherichia coli [7]) was 1.56 µg/mL, the MIC (Pseudomonas aeruginosa) was 12.5 µg/mL and the “fractional inhibitory concentration index (FICI)” value (Acinetobacter baumannii [8]) was 0.25 - 0.37. It also gave an IC50 (Vero) of 45.3 µg/mL (≈ 79.9 µM), a survival at 4 mg/kg (Acinetobacter baumannii [9]) of 100% and a survival at 4 mg/kg (Acinetobacter baumannii [10]) of 80%.
